# Test results taken from PubChem BioAssay.
# Activity calls are given as the source filed them.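 The calls were made as follows, unless noted: active = viability at or under a set limit in both replicates, limit being median viability minus 3 SD (cut at about 48% in these data, passing the limit was not always enough); inconclusive = at or under the limit in just one replicate; inactive = at or above the limit in both replicates.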
# Columns and labels:
# [1] = reduced viability of SK-BR-3 breast cancer cells – cell-based, 24 h, human, pilot screen (AID 572;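 active = viability at or below 10% of carrier control in both of two separate runs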;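 also: compound exposure lasted between 18 and 24 h rather than exactly 24 h; 100% = carrier-treated control wells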); conditions: SK-BR-3 viability, CellTiter-Glo luminescence, at 10 µM, stronger effect = lower value
# [2] = HUVEC growth inhibition – cell-based, human, primary screen (AID 575;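 active = viability at or below 30% in both replicate assays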;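 also: 100% = median of untreated cell wells with 0.1% DMSO on each plate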); conditions: HUVEC proliferation, CellTiter-Glo luminescence, 72 h; at 10 µM; stronger effect = lower value
# Summary of the method: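 Material: primary human umbilical vein endothelial cells / Schedule: 72 h exposure, 37 °C, 5% CO2, 30 min RT equilibration / Signal: ATP-based CellTiter-Glo luminescent read / Read-out basis: percent of median DMSO-control luminescence / Control set: 32 DMSO-only cell-control wells (high), 32 MePR drug-control wells (low) per plate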
# [3] = H69AR cell proliferation blockers – human, duplicate replicates, primary screen (AID 580); conditions: H69AR lung tumor cells viability, ATP luminescence, 72 h; at 10 µM; stronger effect = lower value;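 also: 100% = mean luminescence of untreated wells and 0% = no signal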
# [4] = MRP1 drug-resistance reversers in H69AR cells – cell-based, doxorubicin co-treatment, pilot screen (AID 601;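 active = viability loss from added drug above about 55%, and viability with drug at most 40%, in both replicates, limit read from the data, passing the limit was not always enough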); conditions: CellTiter-Glo, 72 h, at 10 µM; for differential viability (reversal): stronger effect = higher value
# [5] = yeast transport mutant growth inhibition pilot in 384-well plates, post-Golgi transport modulator project (AID 636; in the data active = inhibition above about 31%); conditions: absorbance 615 nm, about 18 h, stronger effect = higher value
# [6] = growth suppression of yeast trafficking mutant, preliminary HTS, modulators of trafficking downstream of Golgi apparatus project, 1536-format plate, OD 615 nm (AID 637; in the data active = inhibition above about 30%); conditions: yeast transport mutant growth, absorbance 615 nm, 18 h; stronger effect = higher value
# [7] = H69AR cells + 2 uM doxorubicin, measured here: viability with 2 uM doxorubicin, stronger effect = lower value
# [8] = H69AR cells, compound alone cytotoxicity
Structure (SMILES),viability [1],viability [2],viability [3],differential viability (reversal) ([4]; H69AR cells + 2 uM doxorubicin),"viability [4, 7] [%]","viability [4, 8] [%]",inhibition [5],inhibition [6]
CCOC(=O)c1ccc(NC(=O)N2CCN(Cc3cccc(F)c3)CC2)cc1,91% (inactive),105% (inactive),84.4% (inactive),-9.16% (inactive),93.6,84.4,-5.21% (inactive),0.91% (inactive)
COc1ccccc1N(CC(=O)NC1CCCC1)C(=O)CCC(=O)Nc1cc(C)on1,98% (inactive),102% (inactive),85.3% (inactive),-1.76% (inactive),87.1,85.3,-2% (inactive),9.82% (inactive)
CCN(C(=O)c1cccs1)c1nnc(-c2ccncc2)s1,105% (inactive),120% (inactive),92.5% (inactive),7.03% (inactive),85.5,92.5,-3.33% (inactive),2.91% (inactive)
CCCCOC(=O)Nc1nccs1,101% (inactive),107% (inactive),103% (inactive),1.28% (inactive),101,103,-5.33% (inactive),-3.27% (inactive)
COC(=O)CCC(NC(=O)c1cc(-c2ccc3c(c2)OCCO3)oc1C)C(=O)OC (stereo not drawn),91% (inactive),74.8% (inactive),85.3% (inactive),3.48% (inactive),81.9,85.3,-6.44% (inactive),0.81% (inactive)
CCOC(=O)C1(CC)NC(c2cccc(F)c2)C2C(=O)N(CC)C(=O)C21 (stereo not drawn),104% (inactive),96.1% (inactive),97.6% (inactive),5.01% (inactive),92.6,97.6,-3.29% (inactive),3.06% (inactive)
Cc1nc2ccccc2nc1OCC(=O)Nc1cc(C(F)(F)F)ccc1N1CCOCC1,72% (inactive),93% (inactive),96.3% (inactive),-4.5% (inactive),101,96.3,-6.44% (inactive),3.64% (inactive)
O=C(NC1CCCCC1)c1nc2c(nnn2Cc2ccccc2Cl)c(=O)[nH]1,77% (inactive),104% (inactive),110% (inactive),12% (inactive),98.4,110,-6.58% (inactive),-7.58% (inactive)
O=C(Nc1cccnc1)c1cc2c(ccc3ccccc32)o1,96% (inactive),97.3% (inactive),84.9% (inactive),0.36% (inactive),84.5,84.9,-0.13% (inactive),-3.45% (inactive)
CC(=O)OC[C@H]1O[C@@H](n2ncc(=O)[nH]c2=O)[C@H](OC(C)=O)[C@@H]1OC(C)=O,103% (inactive),84.3% (inactive),91.3% (inactive),3.12% (inactive),88.2,91.3,-0.39% (inactive),3.17% (inactive)
CN(C)C(=O)CN(C)S(=O)(=O)c1ccc(Cl)cc1,139% (inactive),98.9% (inactive),97.9% (inactive),-6.11% (inactive),104,97.9,-6.3% (inactive),1.82% (inactive)
CCOC(=O)C1CCCN(C(=O)c2cc3c(-c4cccc(OC)c4)nn(C)c3s2)C1 (stereo not drawn),115% (inactive),56.1% (inactive),13.2% (active),-69% (inactive),82.2,13.2,-8.13% (inactive),1.64% (inactive)
Cc1cc(-c2ccccc2)nc(SCc2ccc(C(=O)O)o2)n1,121% (inactive),103% (inactive),97.5% (inactive),5.94% (inactive),91.6,97.5,-5.6% (inactive),0.73% (inactive)
CC(CCc1ccccc1)NC(=O)CSc1nc(N)cc(N)n1 (stereo not drawn),114% (inactive),96.6% (inactive),94.7% (inactive),4.75% (inactive),90,94.7,-0.68% (inactive),-1.45% (inactive)
COC(=O)C1=C(N)Oc2cc(C)n(Cc3ccncc3)c(=O)c2C1c1cccnc1 (stereo not drawn),113% (inactive),86% (inactive),88.4% (inactive),3.73% (inactive),84.6,88.4,-7.4% (inactive),0.97% (inactive)
Cc1ccc(CN2C(=O)CCC2C(=O)NCCCN2CCCC(C)C2)cc1 (stereo not drawn),82% (inactive),113% (inactive),97.4% (inactive),8.96% (inactive),88.4,97.4,-3.07% (inactive),-3.45% (inactive)
COC(=O)CCn1nnc(-c2ccc(C)cc2)n1,90% (inactive),109% (inactive),94.1% (inactive),3.69% (inactive),90.4,94.1,-6% (inactive),-2.91% (inactive)
Cn1c(=O)c2[nH]cnc2n(C)c1=O,101% (inactive),107% (inactive),97.4% (inactive),5.22% (inactive),92.1,97.4,-1.3% (inactive),-2.83% (inactive)

Structure (SMILES),viability [1],viability [2],viability [3],differential viability (reversal) ([4]; H69AR cells + 2 uM doxorubicin),"viability [4, 7] [%]","viability [4, 8] [%]",inhibition [5],inhibition [6]
CCCn1c(=NC(C)=O)c(C#N)cc2c(=O)n3cccc(C)c3nc21,89% (inactive),108% (inactive),87.3% (inactive),-3.01% (inactive),90.3,87.3,0.81% (inactive),-3.45% (inactive)
O=C(NCC1CCCO1)c1ccc(C(=O)NCC2CCCO2)cc1 (stereo not drawn),97% (inactive),108% (inactive),113% (inactive),11.3% (inactive),101,113,-6.76% (inactive),-4% (inactive)
CC(C)(C)n1ncc2c(=O)n(CC(=O)NCc3ccccc3)cnc21,90% (inactive),54.7% (inactive),15.5% (active),-48.5% (inactive),63.9,15.5,-1.2% (inactive),-1.27% (inactive)
FC(F)(F)c1ccc(Sc2nnc(-c3cccs3)n2CC2CCCO2)nc1 (stereo not drawn),68% (inactive),104% (inactive),94.5% (inactive),6.06% (inactive),88.4,94.5,-8.22% (inactive),2% (inactive)
O=C(CCN1C(=O)c2ccccc2C1=O)N1CCN(C(=O)c2ccccc2)CC1,106% (inactive),108% (inactive),101% (inactive),8.3% (inactive),92.3,101,-3.25% (inactive),4.59% (inactive)
CNC[C@H](O)c1cccc(O)c1,131% (inactive),93.7% (inactive),92.5% (inactive),7.67% (inactive),84.8,92.5,-1.56% (inactive),2.5% (inactive)
CCC(C)(C)n1nnnc1C(c1cc2cc(C)ccc2[nH]c1=O)N1CCCC1 (stereo not drawn),94% (inactive),98.7% (inactive),98.6% (inactive),9.6% (inactive),89,98.6,-4.55% (inactive),4.26% (inactive)
COCCN(CCOC)C(=O)CCn1c(=O)oc2ccccc21,95% (inactive),105% (inactive),89% (inactive),-7.45% (inactive),96.5,89,-3.97% (inactive),-0.18% (inactive)
CNc1nnc(-c2cccc(N(C)C)c2)s1,111% (inactive),95.9% (inactive),92% (inactive),7.45% (inactive),84.6,92,-4.55% (inactive),7.38% (inactive)
COc1cc(C(=O)N2CCCC(c3nc(-c4cccs4)no3)C2)cc(OC)c1OC (stereo not drawn),90.5% (inactive),94.2% (inactive),89.7% (inactive),20.3% (inactive),69.4,89.7,-1.05% (inactive),16% (inactive)
Cc1cc(NS(=O)(=O)c2ccc(NC(=O)COc3ccc(Cl)cc3)cc2)no1,100% (inactive),107% (inactive),84.1% (inactive),-1.13% (inactive),85.2,84.1,-9.32% (inactive),-5.27% (inactive)
Cn1c(=O)c2c(nc(SCC(=O)N3CCCc4ccccc43)n2C)n(C)c1=O,94% (inactive),107% (inactive),102% (inactive),7.81% (inactive),93.9,102,1.22% (inactive),-2.73% (inactive)
COc1ccc(C2c3c(oc4ccccc4c3=O)C(=O)N2Cc2ccncc2)cc1OC (stereo not drawn),91% (inactive),96.7% (inactive),93.7% (inactive),-2.17% (inactive),95.8,93.7,-7.84% (inactive),0.18% (inactive)
NC(=O)C1CCN(C(=S)c2cccs2)CC1,77% (inactive),102% (inactive),96.1% (inactive),11.5% (inactive),84.7,96.1,-8.49% (inactive),3.39% (inactive)
Cc1ccc2cc(CN(Cc3ccc(F)cc3)Cc3nnnn3C3CCCC3)c(=O)[nH]c2c1,100% (inactive),71.2% (inactive),78.7% (inactive),4.34% (inactive),74.4,78.7,-4.19% (inactive),3.09% (inactive)
Fc1cccc(Nc2cc(-n3cccn3)ncn2)c1,95% (inactive),72.5% (inactive),89.6% (inactive),-4.63% (inactive),94.3,89.6,-7.81% (inactive),-4.76% (inactive)
O=C1OCCC1Sc1ncnc2sccc12 (stereo not drawn),78% (inactive),107% (inactive),104% (inactive),21.8% (inactive),82.3,104,-4.93% (inactive),-2.18% (inactive)
Cc1cc(C)nc(-n2nc(C)cc2NC(=O)c2ccc(Br)o2)n1,108% (inactive),87.4% (inactive),71.9% (inactive),-11.4% (inactive),83.3,71.9,-3.73% (inactive),5.27% (inactive)
